# hERG rescue: hERG (human) protection from proarrhythmic block. Q12809. CHO-hERG, FluxOR thallium flux, dofetilide IC70 present. activation (rescue from dofetilide block), less the hit threshold, % at 10 µM. actives 0.51% (n = 310,000). AID 1511;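 active means activation above the mean of controls blocked by dofetilide plus 5 SD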;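 further: thallium influx through hERG after potassium depolarization seen as dye fluorescence rise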
# KCNQ1 pot: human KCNQ1 channel potentiation or activation; B-score at 10 µM; AID 2648; P51787; actives 0.35% (n = 310,000); CHO-K1 KCNQ1, thallium flux FluxOR fluorescence; stronger effect = higher value;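 active means fluorescence ratio B-score, a plate-corrected score, at least three library SD, with initial intensity B-score within 5 SD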
#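 Material: CHO-K1 cells stably expressing KCNQ1. Medium: assay buffer for compound exposure, DMSO matched across wells. Reagent: K+/Tl+ depolarizing stimulus. Compound dosing: single-concentration screen. Times: 37 °C overnight plating, 90-min dark dye load, 20-min compound pretreatment. Technique: FluxOR Tl+ flux fluorescence.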
# KCNK3 inh: human KCNK3 channel inhibition, primary screen | O14649 | CHO-KCNK3 thallium flux, FluxOR fluorescence; stronger effect = lower value | B-score at 10 µM | actives 0.84% (n = 340,000) | AID 602410;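 active means B-score under library mean minus 4 SD, starting fluorescence ratio at most library mean plus 5 SD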;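 further: more negative B-score means stronger inhibition of thallium flux through KCNK3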
# KCNK9 inh: inhibitors of human KCNK9 two-pore domain potassium channel. Q9NPC2. HEK293 KCNK9, FluxOR thallium flux fluorescence; stronger effect = lower value. B-score at 10 µM. actives 1.2% (n = 310,000). AID 488922;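 active means ratio B-score over 3 SD below the library mean, with starting fluorescence within 5 SD of its mean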;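 further: negative B-score means less thallium flux so channel inhibition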
# KCNQ1 block: inhibitors of human KCNQ1 potassium channel | actives 1.3% (n = 310,000) | AID 2642 | CHO-K1 KCNQ1, FluxOR thallium flux fluorescence; stronger effect = higher value | P51787 | B-score at 10 µM;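 active means compounds whose thallium flux B-score, printed positive for inhibition, exceeds three library SD while starting fluorescence stays within three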;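 further: channel opened by potassium depolarization with thallium stimulus after 20 min compound exposure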
# Kir21 inh: inhibitors of mouse Kir2.1 inward-rectifier potassium channel; P35561; HEK293-Kir2.1, FluxOR thallium flux fluorescence; stronger effect = lower value; B-score at 10 µM; actives 0.85% (n = 310,000);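 active means fluorescence ratio B-score at or below minus 3 SD of library scores, with starting-brightness B-score within 2 SD, cut at about -4.2 in these data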;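 further: channel flux triggered by added potassium and thallium sulfate stimulus; B-score of peak minus minimum fluorescence over baseline after thallium stimulus; more negative B-score means stronger Kir2.1 block with less thallium influx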
# KCNQ1 inh valid: human KCNQ1 channel inhibition, validation assay; AID 588353; KCNQ1 cell line, FluxOR thallium flux fluorescence; inhibition, % at 10 µM; shares compounds with KCNQ1 block; actives 93% (n = 1,600);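 active means primary screen active, with duplicate mean exceeding buffer control mean plus 3 SD of buffer wells, cut at about 28% in these data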;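 further: 0% = buffer control ratio and 100% = XE991 inhibitor control ratio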
# CHO Tl flux: KCNQ1 inhibitor counter-screen hit in parental CHO cells; fluorescence ratio (Tl flux) at 10 µM; shares compounds with KCNQ1 block; parental CHO-K1, FluxOR thallium flux fluorescence ratio; stronger effect = lower value; zero means no signal rise above baseline; actives 21% (n = 1,600);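 active means mean of duplicate thallium-flux fluorescence ratios in parental host cells more than 5 SD below the buffer control mean, cut at about 0.38 in these data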;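 further: ratio is peak minus minimum fluorescence divided by baseline fluorescence; actives read low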
# KCNQ1 APC inh: confirmation of human KCNQ1 potassium channel inhibitors by electrophysiology | KCNQ1-CHO cells, automated patch clamp current | shares compounds with KCNQ1 block | calls only at 10 µM | actives 20% (n = 490);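 active means KCNQ1 current drop exceeding 3 SD of negative control wells, seen in both duplicate runs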;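 further: steady state current during a 2 s step from -80 to +40 mV; negative values mean current inhibition and positive values mean potentiation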
# KCNQ2 spec: rat KCNQ2 inhibition in KCNQ1 inhibitor specificity screen; shares compounds with KCNQ1 block; KCNQ2 cells, FluxOR thallium flux fluorescence; inhibition, % at 10 µM; actives 71% (n = 1,600);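 active means mean percent inhibition of the KCNQ2 thallium signal more than 5 SD above the buffer-only control wells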;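 further: KCNQ2 expressed in CHO cells; 0% = buffer control wells and 100% = XE-991 inhibitor control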
# KCNQ1-KCNE1 inh: KCNQ1 inhibitor that also blocks human KCNQ1/KCNE1 channel; shares compounds with KCNQ1 block; actives 77% (n = 1,600); KCNQ1/KCNE1 cells, FluxOR thallium flux fluorescence; inhibition, % at 10 µM; AID 652147;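 active means mean percent inhibition of duplicate wells above the buffer-only control mean plus 3 SD of those controls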;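 further: 0% = buffer only wells and 100% = XE-991 inhibitor control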
# Target sequence (P51787 whole entry, looked up): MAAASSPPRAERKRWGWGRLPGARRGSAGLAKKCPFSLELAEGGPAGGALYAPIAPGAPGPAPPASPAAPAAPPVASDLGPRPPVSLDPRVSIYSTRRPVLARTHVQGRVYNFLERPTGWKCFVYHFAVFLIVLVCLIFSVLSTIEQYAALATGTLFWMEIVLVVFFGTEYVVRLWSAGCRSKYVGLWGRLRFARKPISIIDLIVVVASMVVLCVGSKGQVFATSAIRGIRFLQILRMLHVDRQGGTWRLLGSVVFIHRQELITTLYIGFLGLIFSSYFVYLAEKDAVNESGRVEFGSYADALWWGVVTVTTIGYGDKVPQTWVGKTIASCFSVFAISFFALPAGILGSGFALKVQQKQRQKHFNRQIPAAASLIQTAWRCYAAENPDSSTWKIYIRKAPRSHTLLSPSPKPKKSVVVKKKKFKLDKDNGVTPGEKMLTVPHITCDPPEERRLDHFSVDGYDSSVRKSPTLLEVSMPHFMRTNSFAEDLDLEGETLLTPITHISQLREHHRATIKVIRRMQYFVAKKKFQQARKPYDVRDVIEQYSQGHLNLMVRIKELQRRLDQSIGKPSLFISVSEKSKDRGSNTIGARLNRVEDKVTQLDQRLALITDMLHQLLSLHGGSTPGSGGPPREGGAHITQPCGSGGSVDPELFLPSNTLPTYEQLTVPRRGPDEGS
# Active calls of the source: *; i = inactive; / = no result given; + = active, no number. Only some compounds are listed: those with a hit (about 3.8% of all), similar ones and a draw of the others.
SMILES,hERG rescue,KCNQ1 pot,KCNK3 inh,KCNK9 inh,KCNQ1 block,Kir21 inh,KCNQ1 inh valid,CHO Tl flux,KCNQ2 spec,KCNQ1-KCNE1 inh,others
CN(c1ccccc1)S(=O)(=O)c1ccc(C(=O)OCC(=O)NCc2cccs2)cc1,-12,i,i,i,6*,-2.3,38*,0.47,69%*,i,
O=C(Nc1ccc2ccccc2c1)C(c1ccccc1)C1CCCC1 (stereo not drawn),-25,i,i,-7.5*,15*,-0.3,138*,0.31*,123%*,167%*,
O=C(O)c1cccc(S(=O)(=O)Nc2cc(Cl)ccc2Cl)c1,-7,i,i,i,i,0.46,/,/,/,/,
Cc1c(Nc2cc(N3CCOCC3)c3nonc3c2[N+](=O)[O-])c(=O)n(-c2ccccc2)n1C,-7,i,/,i,i,1.3,/,/,/,/,
CCn1c(=S)sc2c(=O)[nH]c(SCC(=O)Nc3cc(OC)ccc3OC)nc21,-18,i,i,i,10*,2,66*,0.45,i,89%*,
CC(C)c1ccc(-c2cc(C(=O)N3CCOCC3)c3cc(Br)ccc3n2)cc1,-12,i,i,i,6*,-0.56,40*,0.43,131%*,i,
CCCOc1ccc(OCCOCCNCc2ccccc2)cc1,-4,i,i,i,i,-2.9,/,/,/,/,
CCn1nc(C)c(CNC(=O)c2cc(COc3ccc(F)cc3Cl)on2)c1C,-23,i,i,i,8*,-0.67,40*,0.55,i,i,
Cc1cc(C)n(-c2nc(NCCN(C)C)c3c4c(sc3n2)COC(C)(C)C4)n1,-12,i,i,i,i,-1.1,/,/,/,/,
CCN(CC)C(=O)C1c2ccccc2Oc2ccccc21,-23,i,i,i,16*,-14,0,0.48,77%*,71%*,
CCc1ccc(S(=O)(=O)/N=C2\C=C(NS(=O)(=O)c3ccccc3)C(=O)c3ccccc32)cc1,-11,i,i,i,12*,1.9,97*,0.45,79%*,94%*,KCNQ1 APC inh=+
CN(C(=O)c1ccc2c(Cl)c3c(nc2c1)CCC3)c1ccccc1,-13,i,i,i,i,-0.09,/,/,/,/,
CC(C)(O)C#Cc1ccc(CNC[C@H]2O[C@@H](n3cnc4c(N)ncnc43)[C@H](O)[C@@H]2O)s1,/,/,i,/,/,/,/,/,/,/,
CCOc1cc(CNc2ccc(O)cc2)ccc1OCc1ccc(Cl)cc1Cl,-2,i,i,i,i,2.2,/,/,/,/,
CCN(CC(=O)NCc1ccc(Cl)cc1)C(=O)CCC(=O)c1ccc(F)cc1,-16,i,i,i,i,-0.19,/,/,/,/,
CCC1(C)SC(N)=NN1C(C)=O (stereo not drawn),0,i,i,i,i,-0.24,/,/,/,/,
Cc1[nH]n(-c2ncc(-c3ccccc3)s2)c(=O)c1C(c1ccc(Cl)cc1)C(C#N)C#N (stereo not drawn),-15,i,i,i,7*,-2.9,45*,0.42,i,69%*,
CCN(C(=S)Nc1ccc(C(C)=O)cc1)C1CCCCC1,-12,i,i,i,i,-0.26,/,/,/,/,
O=C(Nc1cccc(Cl)c1)Nc1ccon1,-10,i,i,i,7*,2.6,54*,0.54,i,i,
NS(=O)(=O)c1ccc(CCNc2ccnc3cc(Cl)ccc23)cc1,-6,i,i,i,i,0.11,/,/,/,/,
CC(C)(Cc1ccc(O)cc1)NC(=O)SCc1ccccc1,-10,i,i,i,7*,-1.1,50*,0.5,i,78%*,
O=C(OCCN1C(=O)c2cccc3c(N4CCOCC4)ccc(c23)C1=O)c1ccc(Cl)cc1,-19,i,i,i,10*,-2.4,+,0.087*,i,i,
CCN1C(=O)c2cccc3c(N)ccc(c23)C1=O,-42,i,i,i,24*,-23,+,0.011*,i,i,
CC(C)(C)c1ccc(NC(=O)COc2ccc(-n3ccnc3)cc2)cc1,-17,i,i,i,7*,-0.22,130*,0.47,74%*,40%*,
O=S(=O)(Nc1c(O)ccc2ccccc12)c1ccc(F)cc1,-21,i,i,i,10*,-0.15,42*,0.64,i,55%*,
SMILES,hERG rescue,KCNQ1 pot,KCNK3 inh,KCNK9 inh,KCNQ1 block,Kir21 inh,KCNQ1 inh valid,CHO Tl flux,KCNQ2 spec,KCNQ1-KCNE1 inh,others
Cc1cccc(C)c1NC(=O)CN(C)CC(=O)c1c(N)n(Cc2ccccc2)c(=O)n(C)c1=O,/,/,i,/,/,/,/,/,/,/,
FC(F)(F)c1cccc(NC(=S)NCc2ccccn2)c1,-4,i,i,i,i,-0.84,/,/,/,/,
CCSc1nnc(NC(=O)NC(CC)(C(F)(F)F)C(F)(F)F)s1,-13,i,i,i,7*,-0.12,57*,0.5,i,91%*,
O=C(NC1CCCCC1)N1CCCc2ccccc21,-10,i,i,i,i,-1.3,/,/,/,/,
COc1cccc(OC)c1C(=O)Nc1ccc2c(c1)N(S(=O)(=O)c1cccs1)CCC2,-6,i,i,i,i,-0.33,/,/,/,/,
Cc1ccc(Cl)cc1N1CCN(C(=O)CSc2nnc3n2C(C)(C)Cc2ccccc2-3)CC1,-31,i,-9*,i,17*,0.79,148*,0.28*,145%*,+,
CN(C)C(=O)/C(=C\c1ccncc1)NC(=O)c1ccccc1,-5,i,i,i,i,-0.02,/,/,/,/,
COc1ccccc1NS(=O)(=O)c1ccc2oc(SCc3ccc(F)cc3)nc2c1,-22,i,i,i,i,-0.37,/,/,/,/,
O=c1[nH]c(C2CCCN(S(=O)(=O)c3ccccc3)C2)nc2c1nnn2Cc1ccc(OC(F)(F)F)cc1 (stereo not drawn),-5,i,i,i,i,-0.8,/,/,/,/,
O=C(Nc1cccc(Cl)c1)Nc1nccs1,-6,i,i,i,7*,1.7,70*,0.54,i,42%*,
Cc1c(CCOC(=O)c2cc([N+](=O)[O-])cc([N+](=O)[O-])c2)sc[n+]1CCCCS(=O)(=O)[O-],-4,i,i,i,i,-0.06,/,/,/,/,
COc1cccc(OCc2cc(C(=O)N3CCC(c4ccncc4)CC3)no2)c1,-13,i,i,i,8*,-0.02,111*,0.48,135%*,98%*,KCNQ1 APC inh=i
c1ccc(Cn2ncc3c(N4CCN(C(c5ccccc5)c5ccccc5)CC4)ncnc32)cc1,9.4*,i,i,i,10*,1.7,+,0.38*,i,i,

# Source: PubChem BioAssay (Johns Hopkins Ion Channel Center)
